Calls of active or inactive are those of the source. The calls are words filed in the database; no cut-off is given here.
System: Penicillium oxalicum
Experiment: Antimicrobial activity against Penicillium oxalicum at 5 ug
Assay type: functional
Details: read-out: IZ
Method in brief: (§1)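 Direct bioautography: each compound is spotted onto TLC plates and the solvent evaporated. The test organism is then grown directly on the plate. Growth inhibition is scored at the spot as active (+) or very active (++). Where a number is given, it is the radius in mm of the inhibition zone around the spot.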

Structure (SMILES) | zone of inhibition at 5 µg/disc
CCCCCCC(=O)C(Br)=C(Br)Br | 5 mm
CCC(CCC(=O)C(Br)=C(Br)Br)OC(C)=O (configuration not stated) | 9 mm

System: not listed separately
Experiment: Cytotoxicity against human Col1 cells
Assay type: functional
Details: read-out: ED50 (the source's name)

Structure (SMILES) | EC50
CCCCCCC(=O)C(Br)=C(Br)Br | > 20 µg/mL

System: P388
Experiment: Cytotoxicity against mouse P388 cells
Assay type: functional
Details: read-out: ED50 (the source's name)

Structure (SMILES) | EC50
CCCCCCC(=O)C(Br)=C(Br)Br | > 5 µg/mL

System: Penicillium oxalicum
Experiment: Antimicrobial activity against Penicillium oxalicum at 10 ug
Assay type: functional
Details: read-out: IZ
Method in brief: as §1

Structure (SMILES) | zone of inhibition at 10 µg/disc
CCCCCCC(=O)C(Br)=C(Br)Br | 10 mm
CCC(CCC(=O)C(Br)=C(Br)Br)OC(C)=O (configuration not stated) | 8 mm

System: Plasmodium falciparum
Experiment: Antimalarial activity against chloroquine-sensitive Plasmodium falciparum D6 at 10 ug/ml
Assay type: functional
Details: not given

Structure (SMILES) | Activity
CCCCCCC(=O)C(Br)=C(Br)Br | >50%

System: Monocyte
Experiment: Inhibition of IL1 biosynthesis in human monocytes
Assay type: functional, cell-based
Details: not given

IC50 | Structure (SMILES)
2000 nM | CCC(CCC(=O)C(Br)=C(Br)Br)OC(C)=O (configuration not stated)

System: KB
Experiment: Cytotoxicity against human KB cells
Assay type: functional
Details: read-out: ED50 (the source's name)

Structure (SMILES) | EC50
CCCCCCC(=O)C(Br)=C(Br)Br | > 20 µg/mL

System: Escherichia coli
Experiment: Antimicrobial activity against Escherichia coli at 1 ug
Assay type: functional, organism-based
Details: not given
Method in brief: as §1

Structure (SMILES) | Activity
CCCCCCC(=O)C(Br)=C(Br)Br | inactive
CCC(CCC(=O)C(Br)=C(Br)Br)OC(C)=O (configuration not stated) | inactive

System: ZR-75-1
Experiment: Cytotoxicity against human ZR-75-1 cells
Assay type: functional
Details: read-out: ED50 (the source's name)

Structure (SMILES) | EC50
CCCCCCC(=O)C(Br)=C(Br)Br | > 20 µg/mL

System: not listed separately
Experiment: Cytotoxicity against human U373 cells
Assay type: functional, U-373MG ATCC
Details: U373 MG, read-out: ED50 (the source's name)

Structure (SMILES) | EC50
CCCCCCC(=O)C(Br)=C(Br)Br | > 20 µg/mL

System: KB
Experiment: Cytotoxicity against vinblastine-sensitive human KB cells
Assay type: functional
Details: read-out: ED50 (the source's name)

Structure (SMILES) | EC50
CCCCCCC(=O)C(Br)=C(Br)Br | > 20 µg/mL

System: Monocyte
Experiment: Inhibition of LPS-stimulated IL1 production in human monocytes
Assay type: functional, cell-based
Details: not given

IC50 | Structure (SMILES)
2000 nM | CCC(CCC(=O)C(Br)=C(Br)Br)OC(C)=O (configuration not stated)

System: Escherichia coli
Experiment: Antimicrobial activity against Escherichia coli at 10 ug
Assay type: functional, organism-based
Details: not given
Method in brief: as §1

Structure (SMILES) | Activity
CCCCCCC(=O)C(Br)=C(Br)Br | inactive
CCC(CCC(=O)C(Br)=C(Br)Br)OC(C)=O (configuration not stated) | Active

System: not listed separately
Experiment: Inhibition of PKC
Details: not given

Structure (SMILES) | IC50
CCCCCCC(=O)C(Br)=C(Br)Br | ≥ 200000 nM
CCC(CCC(=O)C(Br)=C(Br)Br)OC(C)=O (configuration not stated) | ≥ 200000 nM

System: Micrococcus luteus
Experiment: Antimicrobial activity against Micrococcus luteus at 1 ug
Assay type: functional, organism-based
Details: not given
Method in brief: as §1

Structure (SMILES) | Activity
CCCCCCC(=O)C(Br)=C(Br)Br | inactive
CCC(CCC(=O)C(Br)=C(Br)Br)OC(C)=O (configuration not stated) | inactive

System: Lu1
Experiment: Cytotoxicity against human Lu1 cells
Assay type: functional
Details: read-out: ED50 (the source's name)

Structure (SMILES) | EC50
CCCCCCC(=O)C(Br)=C(Br)Br | > 20 µg/mL

System: Penicillium oxalicum
Experiment: Antimicrobial activity against Penicillium oxalicum at 0.1 ug
Assay type: functional
Details: not given
Method in brief: as §1

Structure (SMILES) | Activity
CCC(CCC(=O)C(Br)=C(Br)Br)OC(C)=O (configuration not stated) | inactive

System: A-431
Experiment: Cytotoxicity against human A431 cells
Assay type: functional
Details: read-out: ED50 (the source's name)

Structure (SMILES) | EC50
CCCCCCC(=O)C(Br)=C(Br)Br | > 20 µg/mL

System: HT-1080
Experiment: Cytotoxicity against human HT1080 cells
Assay type: functional
Details: read-out: ED50 (the source's name)

Structure (SMILES) | EC50
CCCCCCC(=O)C(Br)=C(Br)Br | > 20 µg/mL

System: not listed separately
Experiment: Cytotoxicity against human MEL-2 cells
Assay type: functional
Details: MEL2, read-out: ED50 (the source's name)

Structure (SMILES) | EC50
CCCCCCC(=O)C(Br)=C(Br)Br | > 20 µg/mL

System: Penicillium oxalicum
Experiment: Antimicrobial activity against Penicillium oxalicum at 0.01 ug
Assay type: functional
Details: not given
Method in brief: as §1

Structure (SMILES) | Activity
CCC(CCC(=O)C(Br)=C(Br)Br)OC(C)=O (configuration not stated) | inactive

System: Micrococcus luteus
Experiment: Antimicrobial activity against Micrococcus luteus at 5 ug
Assay type: functional, organism-based
Details: not given
Method in brief: as §1

Structure (SMILES) | Activity
CCCCCCC(=O)C(Br)=C(Br)Br | Active
CCC(CCC(=O)C(Br)=C(Br)Br)OC(C)=O (configuration not stated) | inactive

System: LNCaP
Experiment: Cytotoxicity against human LNCAP cells
Assay type: functional
Details: read-out: ED50 (the source's name)

Structure (SMILES) | EC50
CCCCCCC(=O)C(Br)=C(Br)Br | > 20 µg/mL

System: KB
Experiment: Cytotoxicity against vinblastine-resistant human KB cells
Assay type: functional
Details: read-out: ED50 (the source's name)
Method in brief: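 The vinblastine-resistant KB-V1 line was tested both with and without added vinblastine in the cultured tumour-cell cytotoxicity panel. Results are reported as ED50.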

Structure (SMILES) | EC50
CCCCCCC(=O)C(Br)=C(Br)Br | > 20 µg/mL

System: not listed separately
Experiment: Cytotoxicity against human BCA1 cells
Assay type: functional
Details: read-out: ED50 (the source's name)

Structure (SMILES) | EC50
CCCCCCC(=O)C(Br)=C(Br)Br | > 20 µg/mL

System: Micrococcus luteus
Experiment: Antimicrobial activity against Micrococcus luteus at 10 ug
Assay type: functional, organism-based
Details: not given
Method in brief: as §1

Structure (SMILES) | Activity
CCCCCCC(=O)C(Br)=C(Br)Br | Active
CCC(CCC(=O)C(Br)=C(Br)Br)OC(C)=O (configuration not stated) | inactive

System: Penicillium oxalicum
Experiment: Antimicrobial activity against Penicillium oxalicum at 1 ug
Assay type: functional
Details: not given
Method in brief: as §1

Structure (SMILES) | Activity
CCCCCCC(=O)C(Br)=C(Br)Br | inactive

Same assay, conditions: read-out: IZ

Structure (SMILES) | zone of inhibition at 1 µg/disc
CCC(CCC(=O)C(Br)=C(Br)Br)OC(C)=O (configuration not stated) | 6 mm

System: Bacillus subtilis
Experiment: Antimicrobial activity against Bacillus subtilis at 5 ug
Assay type: functional, organism-based
Details: not given
Method in brief: as §1

Structure (SMILES) | Activity
CCCCCCC(=O)C(Br)=C(Br)Br | inactive
CCC(CCC(=O)C(Br)=C(Br)Br)OC(C)=O (configuration not stated) | Active

System: Bacillus subtilis
Experiment: Antimicrobial activity against Bacillus subtilis at 1 ug
Assay type: functional, organism-based
Details: not given
Method in brief: as §1

Structure (SMILES) | Activity
CCCCCCC(=O)C(Br)=C(Br)Br | inactive
CCC(CCC(=O)C(Br)=C(Br)Br)OC(C)=O (configuration not stated) | inactive

System: Escherichia coli
Experiment: Antimicrobial activity against Escherichia coli at 0.1 ug
Assay type: functional, organism-based
Details: not given
Method in brief: as §1

Structure (SMILES) | Activity
CCCCCCC(=O)C(Br)=C(Br)Br | inactive
CCC(CCC(=O)C(Br)=C(Br)Br)OC(C)=O (configuration not stated) | inactive

System: Bacillus subtilis
Experiment: Antimicrobial activity against Bacillus subtilis at 10 ug
Assay type: functional, organism-based
Details: not given
Method in brief: as §1

Structure (SMILES) | Activity
CCCCCCC(=O)C(Br)=C(Br)Br | inactive
CCC(CCC(=O)C(Br)=C(Br)Br)OC(C)=O (configuration not stated) | Active

System: not listed separately
Experiment: Inhibition of TK assessed as residual activity at 200 ug/ml
Details: not given
Method in brief: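 The enzyme was tyrosine kinase p56lck, with test compounds at 200 μg/mL. The read-out is the remaining enzyme activity.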

Activity | Structure (SMILES)
31.7% | CCC(CCC(=O)C(Br)=C(Br)Br)OC(C)=O (configuration not stated)

System: Escherichia coli
Experiment: Antimicrobial activity against Escherichia coli at 5 ug
Assay type: functional, organism-based
Details: not given
Method in brief: as §1

Structure (SMILES) | Activity
CCCCCCC(=O)C(Br)=C(Br)Br | inactive
CCC(CCC(=O)C(Br)=C(Br)Br)OC(C)=O (configuration not stated) | Active
